15 compounds from ChEMBL document CHEMBL2321757, “Anti-leukemic activity of ubiquinone-based compounds targeting trans-plasma membrane electron transport” (J Med Chem, 2013) can be followed below.

Calls of active or inactive are those of the source. The calls are words filed in the database; no cut-off is given here.

The nature of experiment [1]: Inhibition of tPMET complex in human mitochondrial gene-knockout HL60 cells after 30 mins by WST-1/mPMS reduction assay. The settings on record: HL-60, 0.5 h. The class given is cell-based. In short, it runs like this:
(§1)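 Exponential-phase cells were resuspended in HBSS at 1.0 × 10⁶ cells/mL final. Compound in DMSO was serially diluted 10-fold in HBSS from 200 μM, in triplicate, and preincubated 30 min at 37 °C, 5% CO₂. WST-1 (500 μM final) with mPMS (20 μM final) was then added. Reduction was read in real time at 450 nm over 40 min. IC50 is a dose-response mean ± SEM (n = 2/3).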
(Tetrazolium assays rely on reduction of a dye to a coloured formazan, in cell work by metabolically active cells.)

Experiment [2] is described as follows: Inhibition of tPMET complex in human HL60 cells after 30 mins by WST-1/mPMS reduction assay. The conditions noted are these: HL-60, 0.5 h. The class given is cell-based. In short, it runs like this:
as §1

The test system of experiment [3] is HL-60. The experiment can be described thus: Antiproliferative activity against human mitochondrial gene-knockout HL60 cells after 48 hrs by MTT assay. The class given is functional, cell-based. The conditions noted are these: HL-60, 48 h. In short, it runs like this: (§2)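 HL60 cells were grown in RPMI-1640 with 5% FBS. The mtDNA-knockout line was derived by 6−8 weeks in ethidium bromide (50 ng/mL) and kept with 50 μg/mL uridine and 1 mM pyruvate. Compound in DMSO was serially diluted 3-fold in RPMI […], in triplicate. Cells at 0.2 × 10⁶/mL final ran 48 h at 37 °C, 5% CO₂. MTT was added for 2 h, then overnight lysis, read at A570. IC50 is a dose-response mean ± SEM (n = 2/3).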

For experiment [4], the system named is HL-60. Briefly: Antiproliferative activity against human HL60 cells after 48 hrs by MTT assay. The class given is functional, cell-based. The settings on record: HL-60, 48 h. The method, boiled down: as §2
In experiment [5] the test system is HL-60. The experiment can be described thus: Induction of apoptosis in human HL60 cells at 30 uM after 24 hrs by propidium iodide staining-based flow cytometric analysis. The class given is functional, cell-based.
Experiment [6] concerns HL-60. The experiment can be described thus: Induction of apoptosis in human mitochondrial gene-knockout HL60 cells at 30 uM after 72 hrs by propidium iodide staining-based flow cytometric analysis. The class given is functional, cell-based. On the technique in general: In flow cytometry, cells or beads pass a laser one at a time.
For experiment [7], the system named is HL-60. The experiment can be described thus: Cell cycle arrest in human HL60 cells assessed as accumulation at S phase at 30 uM after 24 hrs by propidium iodide staining-based flow cytometric analysis (reference value: 28 %). The class given is functional.
Experiment [8] concerns HL-60. Briefly: Cell cycle arrest in human HL60 cells assessed as accumulation at G1 phase at 30 uM after 24 hrs by propidium iodide staining-based flow cytometric analysis (reference value: 38 %). The class given is functional.
For experiment [9], the system named is HL-60. Briefly: Cell cycle arrest in human mitochondrial gene-knockout HL60 cells assessed as accumulation at S phase at 30 uM after 24 hrs by propidium iodide staining-based flow cytometric analysis (reference value: 24 %). The class given is functional.
The test system of experiment [10] is HL-60. Briefly: Cell cycle arrest in human HL60 cells assessed as accumulation at sub G1 phase at 30 uM after 24 hrs by propidium iodide staining-based flow cytometric analysis (reference value: 11 %). The class given is functional.
The subject of experiment [11] is HL-60. The experiment can be described thus: Cell cycle arrest in human mitochondrial gene-knockout HL60 cells assessed as accumulation at G2 phase at 30 uM after 24 hrs by propidium iodide staining-based flow cytometric analysis (reference value: 18 %). The class given is functional.
For experiment [12], the system named is HL-60. Briefly: Cell cycle arrest in human mitochondrial gene-knockout HL60 cells assessed as accumulation at sub G1 phase at 30 uM after 24 hrs by propidium iodide staining-based flow cytometric analysis (reference value: 3 %). The class given is functional.
The subject of experiment [13] is HL-60. The experiment can be described thus: Cell cycle arrest in human mitochondrial gene-knockout HL60 cells assessed as accumulation at G1 phase at 30 uM after 24 hrs by propidium iodide staining-based flow cytometric analysis (reference value: 55 %). The class given is functional.
Experiment [14] relates to HL-60. Briefly: Cell cycle arrest in human HL60 cells assessed as accumulation at G2 phase at 30 uM after 24 hrs by propidium iodide staining-based flow cytometric analysis (reference value: 22 %). The class given is functional.

`COC1=C(OC)C(=O)C(CCCCCCCCCC[N+](Cc2ccccc2)(Cc2ccccc2)Cc2ccccc2)=C(C)C1=O`: the IC50 – broadly, the concentration needed to halve the response being measured – in experiment [1] came out at 54 µM; in experiment [2], 14 µM; in [3] it was 3 µM; in experiment [4], 2 µM. In experiment [5], the result was Active.
Take `COC1=C(OC)C(=O)C(CCCCCCCCCCn2cc[n+](C)c2)=C(C)C1=O`: the IC50 in experiment [1] was determined as 78 µM; in [2] it was 23 µM; in [3], 44 µM; in experiment [4], 35 µM.
As for `COC1=C(OC)C(=O)C(CCCCCCCCCCOc2cc(O)cc(O)c2)=C(C)C1=O`, the IC50 amounted to 13 µM in experiment [1], 6 µM in [2], 63 µM in experiment [3] and 16 µM in [4]. The result in experiment [6] and in experiment [5] was Active.
Regarding `COC1=C(OC)C(=O)C(CCCCCCCCCCN(Cc2ccccc2)Cc2ccccc2)=C(C)C1=O`, the 50% inhibitory concentration (IC50) is more than 200 µM in experiment [1], more than 200 µM in experiment [2], more than 200 µM in [3] and 33 µM in [4].
Regarding `COC1=C(OC)C(=O)C(CCCCCCCCCCn2ccnc2)=C(C)C1=O`, the IC50 in experiment [1] was 33 µM; in [2], 14 µM; in experiment [3], 15 µM; in [4] it was 3 µM.
Regarding `COC1=C(OC)C(=O)C(CCCCCCCCCCO)=C(C)C1=O` [IDEBENONE], the IC50 in experiment [1] was 70 µM; in experiment [2] it was 77 µM; in experiment [3] it was more than 200 µM; in experiment [4], 36 µM. Also, the Activity was determined as 2% in experiment [7]; 51% in experiment [8]; 36% in [9]; 12% in experiment [10]; 15% in experiment [11]; 99% in experiment [12]. The Activity is reported as 36% in experiment [13] and 35% in experiment [14].
Consider `COC1=C(OC)C(=O)C(CCCCCCCCCC[N+](C)(Cc2ccccc2)Cc2ccccc2)=C(C)C1=O.[I-]`, for which the IC50 in experiment [1] was 47 µM; in experiment [2], 10 µM; in experiment [3], 3 µM; in experiment [4], 3 µM. The Activity stood at 8% in experiment [7]; 24% in [8]; 0% in experiment [9]; 57% in experiment [10]; 0% in [11]; 0% in [12]. Moreover, the Activity in experiment [13] was found to be 35%; in experiment [14] it was 10%. In experiment [5], the outcome was Active.
With `COC1=C(OC)C(=O)C(CCCCCO)=C(C)C1=O`, the half-maximal inhibitory concentration (IC50) in experiment [1] was 123 µM; in experiment [2], more than 200 µM; in experiment [3], 8 µM; in experiment [4], 13 µM.
In the same order, the values of `COC1=C(OC)C(=O)C(CCCCCCCCCCN2CCOCC2)=C(C)C1=O` are 46 µM, 33 µM, 15 µM and 3 µM.
Turning to `COC1=C(OC)C(=O)C(CCCCCCCCCCc2c(O)cc(O)cc2O)=C(C)C1=O`, the IC50 in experiment [1] is 9 µM; in experiment [2], 21 µM; in experiment [3], more than 200 µM; in [4], more than 200 µM.
For `COC1=C(OC)C(=O)C(CCCO)=C(C)C1=O`, the IC50 in experiment [1] is 92 µM; in experiment [2] it was more than 200 µM; in [3] it was 15 µM; in experiment [4] it was 13 µM.
For the compound `COC1=C(OC)C(=O)C(CCCCCCCCCCOCc2cccc(S(=O)(=O)O)c2)=C(C)C1=O`, the IC50 in experiment [1] came out at 70 µM; in experiment [2], 81 µM; in [3] it was 120 µM; in [4], 143 µM.
In the same order, the values of `COC1=C(OC)C(=O)C(CCCCCCCCCC[N+]2(C)CCOCC2)=C(C)C1=O` are more than 200 µM, 122 µM, more than 200 µM and 1 µM.
The corresponding values for `COC1=C(OC)C(=O)C(CCCCCCCCCCn2cc[n+](Cc3ccccc3)c2)=C(C)C1=O` are 68 µM, 9 µM, 5 µM and 2 µM.
With `COC1=C(OC)C(=O)C(CCCOCc2cccc(S(=O)(=O)O)c2)=C(C)C1=O`, the IC50 in [1], in experiment [2], in experiment [3] and in experiment [4] was more than 200 µM in each case.
